Data: ChEMBL document CHEMBL1240426, “Synthesis and biological evaluation of novel hybrid chalcone derivatives as vasorelaxant agents” (Eur J Med Chem, 2010)

Tests used:
[1] = system: Aorta; assay: Vasodilatory activity in Sprague-Dawley rat aortic rings with endothelium assessed as inhibition of phenylephrine-induced vasoconstriction; assay type: functional, tissue-based
Method in brief: (§1)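 Endothelium-intact aortic rings from male Sprague-Dawley rats (4–6 months, ~250 g) were equilibrated for ≥1 h and then contracted isometrically with phenylephrine. Once tone stabilized (~20 min), compound was added cumulatively at 15–20 min intervals until relaxation reached steady state, with vehicle-only tissues run in parallel. Emax was taken as % of the PE contraction, and EC50 came from nonlinear regression of the concentration-response curve.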

[2] = system: Aorta; assay: Vasodilatory activity in Sprague-Dawley rat aortic rings with endothelium assessed as inhibition of phenylephrine-induced vasoconstriction relative to phenylephrine; assay type: functional; method in brief: as §1

Row | SMILES | EC50 [1] [µM] | Activity [1] | Emax [2] [%]
1 | O=C(/C=C/c1ccc2c(c1)OCO2)c1c(OCCO[N+](=O)[O-])cc(OCCO[N+](=O)[O-])cc1OCCO[N+](=O)[O-] | 8.4 | Dose-dependent effect | 104
2 | COC(=O)C1=C(C)NC(C)=C(C(=O)OCCOc2cc(O)ccc2C(=O)/C=C/c2ccc3c(c2)OCO3)C1c1cccc([N+](=O)[O-])c1 (configuration not stated) | 9.7 | Dose-dependent effect | 103
3 | COC(=O)C1=C(C)NC(C)=C(C(=O)OCCOc2cc(O)cc(O)c2C(=O)/C=C/c2ccc(O)cc2)C1c1cccc([N+](=O)[O-])c1 (configuration not stated) | 2.9 | Dose-dependent effect | 104
4 | COC(=O)C1=C(C)NC(C)=C(C(=O)OCCOc2cc(O)cc(O)c2C(=O)/C=C/c2cccc(Br)c2)C1c1cccc([N+](=O)[O-])c1 (configuration not stated) | 6.4 | Dose-dependent effect | 102

The next lines start with results.

Row | EC50 [1] [µM] | SMILES | Activity [1] | Emax [2] [%]
5 | 12.1 | Cc1c(COc2cc(O)cc(O)c2C(=O)/C=C/c2ccc3c(c2)OCO3)no[n+]1[O-] | Dose-dependent effect | 95.7
6 | 9.4 | Cc1c(COc2cc(O)c(C(=O)/C=C/c3ccc4c(c3)OCO4)c(OCCO[N+](=O)[O-])c2)no[n+]1[O-] | Dose-dependent effect | 96
7 | 13.4 | O=C(/C=C/c1ccc2c(c1)OCO2)c1c(O)cc(O)cc1OCCO[N+](=O)[O-] | Dose-dependent effect | 103
8 | 8.9 | Cc1no[n+]([O-])c1COc1cc(O)cc(O)c1C(=O)/C=C/c1ccc2c(c1)OCO2 | Dose-dependent effect | 100
9 | 9.3 | COC(=O)C1=C(C)NC(C)=C(C(=O)OCCOc2cc(O)cc(O)c2C(=O)/C=C/c2ccc3c(c2)OCO3)C1c1cccc([N+](=O)[O-])c1 (configuration not stated) | Dose-dependent effect | 98.6
